Reference: ChEMBL document CHEMBL1137373 (J Med Chem, 2006)

Assays:
[1] = biological target: T1, Amyloid-beta precursor protein (Homo sapiens, UniProt P05067); assay: Displacement of [125I]IMSB from beta amyloid protein 40
[2] = biological target: T1, Amyloid-beta precursor protein; assay: Displacement of [125I]IMPY from beta amyloid protein 40
[3] = Partition coefficient, log P of the compound; type: physicochemical; conditions: octanol/water
In short: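 Radioligand added to octanol/water (600 µL each), vortexed 3 min, centrifuged 2000 rpm 5 min. Aliquots of both layers counted, repartitioned until consistent. Run in triplicate. Log P taken as log of octanol/water cpm ratio.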

Mus musculus [4] = assay: Biodistribution in muscle of iv dosed ICR mouse after 60 mins; type: ADME, organism-based, Muscle tissue; conditions: in vivo, 1 h
In short: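 Male ICR mice (25-30 g, four per time point) injected by tail vein with radioligand (0.74 MBq 125I or 1.85 MBq 18F) in 0.2 mL 10% ethanol-saline. Sacrificed at 2, 30, 60 or 120 min. Blood, organs, muscle and thyroid or bone weighed and counted in a gamma counter. Expressed as % injected dose per gram.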

Mus musculus [5] = assay: Stability in iv dosed ICR mouse brain after 60 mins; type: ADME, organism-based; conditions: in vivo, 1 h
In short: (§1)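 Male ICR mice (25-30 g) given 18F radioligand (14.8 MBq/mouse) by tail vein, killed at 2, 30 and 60 min. Blood and whole brain homogenized in 1 mL chilled absolute ethanol, centrifuged 3000 rpm 3 min. Supernatant analysed by radio-TLC (20:1 CH2Cl2-CH3OH and 1:1:0.01 CH2Cl2-CH3OH-triethylamine) for percent parent radioligand.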

Mus musculus [6] = assay: Biodistribution in brain of iv dosed piperine-treated ICR mouse after 2 mins; type: ADME, organism-based; conditions: in vivo
In short: (§2)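 Male ICR mice (25-30 g, four per time point) given radioligand mixed with piperine (2 mg/kg) in 0.2 mL 10% ethanol-saline by tail vein, 1.85 MBq for the 18F tracer. Killed at 2, 30, 60 or 120 min. Blood and organs removed, weighed and gamma-counted. Data given as % injected dose per gram tissue.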

Mus musculus [7] = assay: Biodistribution in blood of iv dosed piperine-treated ICR mouse after 60 mins; type: ADME, organism-based; conditions: in vivo, 1 h; in short: as §2
Mus musculus [8] = assay: Stability in iv dosed ICR mouse blood after 60 mins; type: ADME, organism-based; conditions: in vivo, 1 h; in short: as §1
Mus musculus [9] = assay: Biodistribution in kidney of iv dosed piperine-treated ICR mouse after 2 mins; type: ADME, organism-based; conditions: in vivo; in short: as §2
Mus musculus [10] = assay: Biodistribution in spleen of iv dosed piperine-treated ICR mouse after 60 mins; type: ADME, organism-based; conditions: in vivo, 1 h; in short: as §2
Homo sapiens = organism: Homo sapiens; assay: Increase in bioavailability in human in presence of piperine after 45 mins; type: ADME, organism-based; conditions: in vivo, 0.75 h
Rattus norvegicus = organism: Rattus norvegicus; assay: Increase in bioavailability in rat in presence of piperine at 1 to 2 hrs; type: ADME, organism-based; conditions: in vivo

T1 sequence (P05067 whole entry): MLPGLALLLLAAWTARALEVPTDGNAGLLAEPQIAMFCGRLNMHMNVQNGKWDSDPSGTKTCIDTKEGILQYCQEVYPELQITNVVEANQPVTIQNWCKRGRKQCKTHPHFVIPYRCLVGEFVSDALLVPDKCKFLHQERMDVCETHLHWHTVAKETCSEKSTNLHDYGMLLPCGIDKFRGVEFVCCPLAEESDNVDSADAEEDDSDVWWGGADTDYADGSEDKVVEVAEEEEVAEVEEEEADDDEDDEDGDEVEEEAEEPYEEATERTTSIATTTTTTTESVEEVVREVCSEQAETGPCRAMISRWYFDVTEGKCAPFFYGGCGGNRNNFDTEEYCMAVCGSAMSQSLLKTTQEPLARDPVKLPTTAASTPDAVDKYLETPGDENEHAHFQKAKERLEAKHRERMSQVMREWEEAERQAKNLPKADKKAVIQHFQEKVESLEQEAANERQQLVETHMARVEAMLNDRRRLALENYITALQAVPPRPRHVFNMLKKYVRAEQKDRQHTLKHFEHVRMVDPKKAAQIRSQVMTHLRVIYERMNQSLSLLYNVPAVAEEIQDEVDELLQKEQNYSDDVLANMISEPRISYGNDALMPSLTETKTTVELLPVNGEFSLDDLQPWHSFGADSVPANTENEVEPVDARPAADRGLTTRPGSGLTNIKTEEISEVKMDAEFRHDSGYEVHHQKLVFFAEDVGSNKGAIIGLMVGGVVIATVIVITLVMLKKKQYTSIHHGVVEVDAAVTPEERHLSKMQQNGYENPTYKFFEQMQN

## COc1cc(/C=C/C(O)=C/C(=O)/C=C/c2cc(I)c(O)c(OC)c2)ccc1O
[1]
  Ki: 9.37 nM

## COc1cc(/C=C/C(O)=C/C(C)=O)ccc1OCCF
[2]
  Ki: 958 nM

## COc1cc(/C=C/C(C)=O)cc(I)c1O
[2]
  Ki: 36.6 nM
[1]
  Ki: 20 nM

## COc1cc(/C=C/C(O)=C/C(C)=O)ccc1OCCCF
[2]
  Ki: 316 nM

## COc1cc(/C=C/C(O)=C/C(C)=O)cc([125I])c1O
[3]
  logP: 1.35
Mus musculus [4]
  Drug uptake: 0.26 % ID/g

## COc1cc(/C=C/C(O)=C/C(C)=O)cc(I)c1O
[2]
  Ki: 24.9 nM

## COc1cc(/C=C/C(O)=C/C(=O)/C=C/c2ccc(OCCC[18F])c(OC)c2)ccc1O
Mus musculus [5]
  Activity: Active
Mus musculus [6]
  Drug uptake: 0.77 % ID/g
[3]
  logP: 1.84
Mus musculus [4]
  Drug uptake: 0.27 % ID/g
Mus musculus [7]
  Drug uptake: 0.82 % ID/g
Mus musculus [8]
  Activity: Not Active
Mus musculus [9]
  Drug uptake: 8.69 % ID/g
Mus musculus [10]
  Drug uptake: 41.07 % ID/g

## COc1cc(/C=C/C(O)=C/C(=O)/C=C/c2ccc(OCCCF)c(OC)c2)ccc1O
[1]
  Ki: 0.07 nM

## COc1cc(/C=C/C(C)=O)ccc1OCCCF
[2]
  Ki: 839 nM

## COc1cc(/C=C/C(C)=O)ccc1OCCF
[2]
  Ki: 233 nM

## COc1cc(/C=C/C(O)=C/C(=O)/C=C/c2cc([125I])c(O)c(OC)c2)ccc1O
[3]
  logP: 0.94

## O=C(O)c1cc(/N=N/c2ccc(-c3ccc(/N=N/c4ccc(O)c(C(=O)O)c4)cc3)cc2)ccc1O [CHRYSAMINE G]
[1]
  Ki: 0.16 nM

## COc1cc(/C=C/C(=O)CC(=O)/C=C/c2ccc(O)c(OC)c2)ccc1O [CURCUMIN]
Homo sapiens
  Bioavailability Increase: 2000%
Rattus norvegicus
  Bioavailability Increase: 154%
